Here are results for 24 molecules from the M2OR odorant receptor database.

Conditions in all cases: stereoisomer not certain
For one test, the target named is T1, OR2B3 (Homo sapiens) (UniProt O76000).
T1 sequence (whole entry): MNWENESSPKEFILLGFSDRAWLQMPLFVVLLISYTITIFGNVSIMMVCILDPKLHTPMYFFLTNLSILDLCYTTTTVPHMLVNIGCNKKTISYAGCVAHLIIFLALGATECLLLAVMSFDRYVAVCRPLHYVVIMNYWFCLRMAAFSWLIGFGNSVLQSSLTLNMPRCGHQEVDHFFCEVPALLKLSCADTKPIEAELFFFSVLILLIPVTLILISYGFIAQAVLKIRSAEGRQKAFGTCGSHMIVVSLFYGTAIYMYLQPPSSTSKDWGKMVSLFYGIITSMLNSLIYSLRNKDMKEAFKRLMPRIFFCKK
Summed up:
(§1)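 Assay methods differ from source to source, frequently being transient luciferase assays in mammalian cell lines. For each receptor–molecule pair, the label responsive (active) applies when the original authors judged the measured signal statistically different from baseline, and non-responsive (inactive) applies otherwise.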

The target of a further test is T2, OR2B6 (Homo sapiens) (UniProt P58173).
T2 sequence (whole entry): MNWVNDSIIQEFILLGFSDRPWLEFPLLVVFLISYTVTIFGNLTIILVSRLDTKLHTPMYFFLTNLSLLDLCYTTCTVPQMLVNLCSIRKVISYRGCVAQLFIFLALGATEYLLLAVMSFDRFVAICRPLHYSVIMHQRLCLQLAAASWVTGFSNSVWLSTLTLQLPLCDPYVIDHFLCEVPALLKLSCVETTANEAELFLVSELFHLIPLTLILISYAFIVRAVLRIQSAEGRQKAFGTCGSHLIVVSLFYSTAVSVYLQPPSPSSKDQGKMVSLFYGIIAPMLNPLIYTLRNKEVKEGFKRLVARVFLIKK
Put shortly:
as §1

In test [1] the test system is T3, OR2BB.
T3 sequence (whole entry): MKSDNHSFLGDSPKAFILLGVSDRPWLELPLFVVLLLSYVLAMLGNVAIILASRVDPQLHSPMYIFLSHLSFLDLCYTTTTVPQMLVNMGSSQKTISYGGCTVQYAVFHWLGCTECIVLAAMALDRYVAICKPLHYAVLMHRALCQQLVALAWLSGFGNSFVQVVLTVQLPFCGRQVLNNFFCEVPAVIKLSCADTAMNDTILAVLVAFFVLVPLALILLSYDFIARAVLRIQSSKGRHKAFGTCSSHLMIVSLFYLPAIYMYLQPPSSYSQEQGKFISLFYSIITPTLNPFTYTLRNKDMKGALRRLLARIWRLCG
Summed up: as §1

In test [2] the test system is T4, OR2BB.
T4 sequence (whole entry): T3 sequence (whole entry) with D223G
Summed up: as §1
The source holds these as a separate data set.

The target of another test is T5, OR2C1 (Homo sapiens) (UniProt O95371).
T5 sequence (whole entry): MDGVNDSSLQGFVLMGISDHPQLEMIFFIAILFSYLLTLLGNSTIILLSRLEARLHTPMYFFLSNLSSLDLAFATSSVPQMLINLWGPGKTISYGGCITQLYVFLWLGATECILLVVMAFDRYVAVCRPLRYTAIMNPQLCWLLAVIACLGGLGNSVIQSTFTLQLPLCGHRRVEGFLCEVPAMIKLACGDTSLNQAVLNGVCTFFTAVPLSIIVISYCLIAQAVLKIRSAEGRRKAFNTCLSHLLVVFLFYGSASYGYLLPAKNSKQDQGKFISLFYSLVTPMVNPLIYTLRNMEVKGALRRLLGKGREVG
Put shortly:
as §1

The next test deals with T6, OR2C1.
T6 sequence (whole entry): T5 sequence (whole entry) with C149W
Put shortly: as §1

Test [3] has as its system T7, OR2C3.
T7 sequence (whole entry): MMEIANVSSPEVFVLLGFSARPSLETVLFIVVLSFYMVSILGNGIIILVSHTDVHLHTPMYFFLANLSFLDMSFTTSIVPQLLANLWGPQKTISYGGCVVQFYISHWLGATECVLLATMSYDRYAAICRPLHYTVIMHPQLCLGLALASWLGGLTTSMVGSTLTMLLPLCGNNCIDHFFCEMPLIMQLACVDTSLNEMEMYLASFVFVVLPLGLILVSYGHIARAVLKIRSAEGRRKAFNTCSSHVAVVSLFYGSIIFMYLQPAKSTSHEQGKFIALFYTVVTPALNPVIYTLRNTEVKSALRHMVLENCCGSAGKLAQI
Summed up:
as §1

For test [4], the system named is T8, OR2C3.
T8 sequence (whole entry): T7 sequence (whole entry) with A20T, V289L
Put shortly: as §1
This is another data set of the same source.

In a further test the target is T9, OR2D2 (Homo sapiens) (UniProt Q9H210).
T9 sequence (whole entry): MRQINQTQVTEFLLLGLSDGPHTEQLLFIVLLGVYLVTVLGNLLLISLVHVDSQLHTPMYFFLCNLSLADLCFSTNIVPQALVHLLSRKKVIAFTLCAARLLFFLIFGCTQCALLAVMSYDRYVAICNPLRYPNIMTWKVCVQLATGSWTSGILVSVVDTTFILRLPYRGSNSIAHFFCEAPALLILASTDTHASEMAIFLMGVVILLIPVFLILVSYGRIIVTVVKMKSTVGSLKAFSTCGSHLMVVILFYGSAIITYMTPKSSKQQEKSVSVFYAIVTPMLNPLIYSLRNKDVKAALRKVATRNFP
Put shortly: as §1

For another test, the system named is T10, OR2D2 S148P I163T M202T.
T10 sequence (whole entry): T9 sequence (whole entry) with S148P, I163T, M202T
Summed up: as §1

For another test, the target named is T11, OR2D3 (Homo sapiens) (UniProt Q8NGH3).
T11 sequence (whole entry): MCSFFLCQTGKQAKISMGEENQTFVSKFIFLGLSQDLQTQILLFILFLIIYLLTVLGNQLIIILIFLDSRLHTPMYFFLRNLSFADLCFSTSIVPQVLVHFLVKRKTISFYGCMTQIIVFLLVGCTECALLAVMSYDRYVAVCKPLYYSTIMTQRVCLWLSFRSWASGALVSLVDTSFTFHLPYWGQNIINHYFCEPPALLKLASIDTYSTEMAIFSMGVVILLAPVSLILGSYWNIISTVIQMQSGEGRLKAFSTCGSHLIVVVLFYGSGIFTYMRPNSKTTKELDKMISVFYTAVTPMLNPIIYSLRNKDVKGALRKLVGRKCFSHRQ
Put shortly: as §1

Another test deals with T12, OR2D3 R155W.
T12 sequence (whole entry): T11 sequence (whole entry) with R155W
Summed up: as §1

Another test addresses T13, OR2C3 (Homo sapiens) (UniProt Q8N628).
T13 sequence (whole entry): T7 sequence (whole entry) with A20T, S68P, V289L
Put shortly: as §1

Changes are numbered by the printed parent chain.

With `CCCCCC1COCCC1OC(C)=O` (stereo unspecified), the “odorant receptor agonist call” value with OR2B3 (Homo sapiens) is “inactive”.

For `CCCCCC1C(=O)CCC1CC(=O)OC` (stereo unspecified), in the test with OR2B3 (Homo sapiens), the “odorant receptor agonist call” value was “inactive”.

With `COc1ccc(C)cc1`, the “odorant receptor agonist call” value in the test with OR2B3 (Homo sapiens) was “inactive”.

Take `CCC=C(C)C(O)CCCCC` (stereo unspecified): the “odorant receptor agonist call” value in the test with OR2B3 (Homo sapiens) was “inactive”.

As for `CC(C)(C)C1CCCCC1OCCCCO` (stereo unspecified), the “odorant receptor agonist call” value with OR2B3 (Homo sapiens) is “inactive”.

For `Cc1occc(=O)c1OC(=O)C(C)C`, the “odorant receptor agonist call” value with OR2B3 (Homo sapiens) was “inactive”.

On to `C=CCOC(=O)COCCC(C)C`, for which the “odorant receptor agonist call” value in the test with OR2B3 (Homo sapiens) is “inactive”.

In the case of `C=CC(C)(CCC=C(C)C)OC(C)=O` (stereo unspecified), the “odorant receptor agonist call” value with OR2B3 (Homo sapiens) was “inactive”.

Take `CCCC(C)C(=O)OCC` (stereo unspecified): in the test with OR2B3 (Homo sapiens), the “odorant receptor agonist call” value is “inactive”.

Take `CC(C)CCCC(C)(C)O`: the “odorant receptor agonist call” value in the test with OR2B3 (Homo sapiens) was “inactive”.

Regarding `COC1CC2CC1C1CC(C=O)CC21` (stereo unspecified), in the test with OR2B3 (Homo sapiens), the “odorant receptor agonist call” value was “inactive”.

As to `CC1=C(O)C(=O)C(C)O1` (stereo unspecified), the “odorant receptor agonist call” value with OR2B3 (Homo sapiens), with OR2B6 (Homo sapiens), with OR2BB [1], in the test on OR2BB [2], with OR2C1 (Homo sapiens) and in the test with OR2C1 was “inactive” throughout. The “odorant receptor agonist call” value in the test with OR2C3 [3], in the test with OR2C3 [4], with OR2D2 (Homo sapiens), in the test with OR2D2 S148P I163T M202T, with OR2D3 (Homo sapiens) and in the test on OR2D3 R155W was “inactive” throughout.

For `CCCCCCC=CCCC=O`, the “odorant receptor agonist call” value in the test with OR2B3 (Homo sapiens), with OR2B6 (Homo sapiens), in the test with OR2BB [1], in the test with OR2BB [2], in the test with OR2C1 (Homo sapiens) and in the test on OR2C1 was “inactive” in each case. Besides, the “odorant receptor agonist call” value with OR2C3 (Homo sapiens), with OR2D2 (Homo sapiens), with OR2D2 S148P I163T M202T, with OR2D3 (Homo sapiens) and in the test with OR2D3 R155W was “inactive” each time.

Consider `CC1=CCC2CC1C2(C)C` (stereo unspecified), for which the “odorant receptor agonist call” value in the test with OR2B3 (Homo sapiens) is “inactive”.

Turning to `CC(=O)C=CC1=C(C)CCCC1(C)C`, the “odorant receptor agonist call” value with OR2B3 (Homo sapiens) is “active”.

In the case of `CCc1ccc(CC(C)(C)C=O)cc1`, the “odorant receptor agonist call” value with OR2B3 (Homo sapiens) was “inactive”.

On to `Cc1ccc(C(C)C)cc1O`, for which the “odorant receptor agonist call” value with OR2B3 (Homo sapiens) was “inactive”.

In the case of `OCc1ccccc1`, the “odorant receptor agonist call” value with OR2B3 (Homo sapiens) is “inactive”.

Turning to `CC=CC(=O)C1C(C)=CCCC1(C)C` (stereo unspecified), the “odorant receptor agonist call” value with OR2B3 (Homo sapiens) is “inactive”.

`CC(C)=CCCC(C)CC=O` (stereo unspecified): the “odorant receptor agonist call” value with OR2B3 (Homo sapiens) is “inactive”.

`CCOC(=O)CC1(C)OCCO1`: the “odorant receptor agonist call” value with OR2B3 (Homo sapiens) is “inactive”.

`CC1CC(C)(c2ccccc2)CO1` (stereo unspecified): the “odorant receptor agonist call” value in the test with OR2B3 (Homo sapiens) was “inactive”.

As for `CCCCC1CCC(=O)O1` (stereo unspecified), the “odorant receptor agonist call” value with OR2B3 (Homo sapiens) is “inactive”.

Turning to `CC1=NC(C)C(C)S1` (stereo unspecified), the “odorant receptor agonist call” value with OR2B3 (Homo sapiens), in the test with OR2B6 (Homo sapiens), in the test with OR2BB [1], in the test on OR2BB [2], with OR2C1 (Homo sapiens) and in the test with OR2C1 was “inactive” in each case. Also, the “odorant receptor agonist call” value in the test on OR2C3 [3], in the test with OR2C3 [4], with OR2D2 (Homo sapiens), in the test on OR2D2 S148P I163T M202T, with OR2D3 (Homo sapiens) and with OR2D3 R155W was “inactive” each time.
